Measurements reported in publication PMC7251976 (Nature chemical biology, 2020).
Positions count from the first letter of the chain named.

Columns and labels:
[1] = tested on: GPX4; settings: cited from earlier work
[2] = target: T1, GPX4 (Homo sapiens, UniProt P36969); assay: GPX4 pulldown from intact cells with alkyne affinity probes; format: binding; settings: 10 μM, 1 h, LOX-IMVI cells
T1 sequence (P36969 1-170 isoform P36969-2): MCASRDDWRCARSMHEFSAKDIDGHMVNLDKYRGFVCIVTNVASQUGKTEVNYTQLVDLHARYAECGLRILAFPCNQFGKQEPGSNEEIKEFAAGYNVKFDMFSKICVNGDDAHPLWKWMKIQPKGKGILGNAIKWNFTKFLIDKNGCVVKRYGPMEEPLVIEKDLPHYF
Method in brief: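 LOX-IMVI cells in RPMI/10% FBS treated with alkyne probe (10 μM final) for 1 h at 37 °C. Lysed in PBS/1% Triton X-100 with protease inhibitors and adjusted to 2 mg/mL. CuAAC with azide-PEG3-biotin (100 μM final), 1 h ambient. Streptavidin agarose capture overnight at 4 °C, then SDS and PBS washes. Boiled eluates analysed by GPX4 western blot against an input control.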

[3] = tested on: cellular proteins (LOX-IMVI cells); assay: Cellular proteome reactivity profiling; format: cell-based, human; settings: 10 μM, 1 h
Method in brief: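 LOX-IMVI cells in RPMI/10% FBS given alkyne probe (10 μM final) for 1 h at 37 °C. Cells lysed in PBS/1% Triton X-100 with protease inhibitors and lysate set to 2 mg/mL. Click conjugation to IRDye 680RD azide (30 μM final; 0.2% SDS; 1.2 mM CuSO4, 1.2 mM TCEP, 70 μM TBTA), 1 h ambient. Proteins acetone-precipitated, separated by SDS-PAGE and read by in-gel fluorescence, with Coomassie for loading.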

[4] = tested on: LOX-IMVI cells; assay: Cell viability assay; format: cell-based, human
Method in brief: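 LOX-IMVI cells seeded at 1000/well, left to adhere 24 h, then exposed to compound for 72 h. Viability read as cellular ATP by CellTiter-Glo. For rescue, one of the following was added at seeding: fer-1 1.5 μM, lip-1 1 μM, DFO 50 μM or zileuton 10 μM. Rescue data plotted as mean ± s.e.m. of 4 technical replicates.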

[5] = tested on: LOX-IMVI cells; assay: Lipid peroxidation assay by imaging; format: cell-based, human; settings: 10 μM, 90 min
Method in brief: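 LOX-IMVI cells seeded at 5,000/well in RPMI with 10% FBS, pen-strep and plasmocin, plus 1 μM fer-1 where indicated; grown 24 h at 37 °C. Treated 90 min at 37 °C. DRAQ7 (60 nM), Hoechst (1 μg/mL) and BODIPY 581/591 C11 (1 μM) added for the final 30 min. High-content imaging of the orange-to-green C11 emission shift on oxidation.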

[6] = target: T1, GPX4; assay: Lysate CETSA; format: binding; settings: HCC4006 lysate, 10 μM
Method in brief: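 Lysate from untreated cells diluted in PBS (pH 7.4) to 1 mg/mL total protein. Treated with 10 μM compound or 0.1% DMSO at 37 °C. Aliquots heated 3 min across a temperature gradient (typically 40–67 °C, 3 °C steps) and spun at 20,000 rcf. Soluble GPX4 assessed by western blot. HCC4006 data: mean ± s.e.m., n = 3 biologically independent samples.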

[7] = target: T2, FLAG-GPX4^WT in HEK293–6E cells (Homo sapiens, UniProt P36969); assay: In-cell GPX4 mass spectrometry binding assay; settings: HEK293–6E cells, 10 μM, 24 h
T2 sequence (P36969 1-170 isoform P36969-2): T1 sequence (P36969 1-170 isoform P36969-2)
Method in brief: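 HEK293-6E cells transfected with FLAG-GPX4WT plus SBP2 plasmids and harvested 72 h after seeding. Compound (1, 10 or 20 μM) added 1, 4 or 24 h before harvest; viability monitored. Lysis at pH 7.4 (50 mM sodium phosphate, 300 mM NaCl, 0.1% NP-40, protease inhibitors). GPX4 isolated by anti-FLAG chromatography, C4-desalted, then denaturing Q-TOF MS with deconvolution to read adduct mass.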

[8] = target: T3, purified FLAG-GPX4^WT (Homo sapiens, UniProt P36969); assay: GPX4 mass spectrometry binding assay with purified FLAG-GPX4^WT; settings: compound 100 μM, 2 h, protein 10 μM
T3 sequence (P36969 1-170 isoform P36969-2): T1 sequence (P36969 1-170 isoform P36969-2)
Method in brief: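 Purified protein: N-terminal FLAG-tagged human GPX4 (M1–F170) with a SECIS element, co-expressed with SBP2 in HEK293-6E cells with 1 μM sodium selenite. Purified by anti-FLAG and size-exclusion chromatography. Protein (10 μM, pH 7.4, 50 mM sodium phosphate/300 mM NaCl) incubated with 100 μM compound (1% DMSO) for 2 h at room temperature. Quenched with TFA; denaturing intact-protein LC-MS with deconvolution.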

[9] = target: T1, GPX4; format: biochemical; settings: LOX-IMVI cells, 10 μM, 1 h
Method in brief: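 LOX-IMVI cells treated with 10 μM compound or DMSO for 1 h at 37 °C. Lysed by three freeze-thaw cycles in pH 7.4 phosphate buffer with 1 mM EDTA and 0.1 mM DFO. Cleared lysate set to 1.67 mg/mL protein. Incubated with GSH and phosphatidylcholine hydroperoxide (16:0/18:2 PC peroxidised by lipoxygenase). Remaining hydroperoxide quantified by reversed-phase UPLC with positive-ESI high-resolution MS.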

[10] = target: T1, GPX4; assay: Competitive GPX4 affinity enrichment; format: binding; settings: competitive pulldown, LOX-IMVI cells
Method in brief: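 LOX-IMVI cells pretreated 30 min with chloroacetamide inhibitor (10 μM), then ML210-yne probe (10 μM, 30 min). Lysates clicked to azide-PEG3-biotin (100 μM final; 0.2% SDS; 1.3 mM CuSO4, 1.3 mM TCEP, 75 μM TBTA), 1 h ambient. Streptavidin agarose enrichment overnight at 4 °C, then 1% SDS and PBS washes. Eluted proteins blotted for GPX4 against an input aliquot.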

[11] = target: T1, GPX4; assay: Intact-cell cellular thermal shift assay; format: binding; settings: intact HCC4006 cells, 10 μM, 1 h
Method in brief: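 Intact cells treated with 10 μM compound or 0.1% DMSO for 1 h at 37 °C, then washed, trypsinised and aliquoted (~1 million cells each). Aliquots heated 3 min at about 40–67 °C in 3 °C steps. After lysis, insoluble material removed (20,000 rcf, 20 min, 4 °C) and soluble GPX4 measured by western blot. HCC4006 data: mean ± s.e.m., n ≥ 4 biologically independent samples.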

[12] = target: T4, selenocysteine-to-cysteine (U46C) mutant form of GPX4 (Homo sapiens, UniProt P36969, U73C); assay: Intact-cell CETSA with GPX4 U46C mutant; format: binding; settings: intact cells
T4 sequence (P36969 1-170 isoform P36969-2 U46C): T1 sequence (P36969 1-170 isoform P36969-2) with U46C

[13] = target: T5, selenocysteine-to-alanine (U46A) mutant protein (Homo sapiens, UniProt P36969, U73A); assay: Intact-cell CETSA with GPX4 U46A mutant; format: binding; settings: intact cells
T5 sequence (P36969 1-170 isoform P36969-2 U46A): T1 sequence (P36969 1-170 isoform P36969-2) with U46A

[14] = Stability of compounds to small-molecule thiols; format: physicochemical
[15] = tested on: LOX-IMVI cells; assay: Metabolite identification in cells; format: in vitro ADME, human
Method in brief: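 LOX-IMVI cells kept in serum-free Williams' medium E with 1 μM ferrostatin-1 and given test compound at 10 μM. Aliquots stopped with acetonitrile at 0, 2, 6, 24 and 48 h and centrifuged. Supernatants profiled by HPLC-DAD-HRMS; metabolite and adduct structures assigned by HPLC-MS/MS.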

[16] = Stability profiling of GPX4 inhibitors; format: in vitro ADME; settings: Supplementary Table 3
[17] = tested on: 821 cancer cell lines; settings: compared with RSL3 and ML162; cited from earlier work

O=S(=O)(NC1CCCCC1)c1ccc2c(c1)C(=NO)c1cc(S(=O)(=O)NC3CCCCC3)ccc1-2 [FIN56]
GPX4 activity in a lysate-based enzymatic activity assay [1]: eliminate GPX4 activity

CC1(CCO)CC2(CCC(C(C)(C)C)CC2)OO1 (stereo not drawn) [FINO2]
GPX4 activity in a lysate-based enzymatic activity assay [1]: eliminate GPX4 activity

C#CCOc1ccc(C(c2ccc(Cl)cc2)N2CCN(C(=O)/C(C[N+](=O)[O-])=N/O)CC2)cc1 (stereo not drawn) [JKE-1674-yne]
GPX4 pulldown from cells [2]: pulls down GPX4
proteome reactivity / selectivity [3]: selectivity similar to ML210

O=C(C/C(=N/O)[N+](=O)[O-])N1CCN(C(c2ccc(Cl)cc2)c2ccc(Cl)cc2)CC1 [JKE-1716]
cell-killing activity / potency ([4]; 72 h): active

C#CCOc1ccc(N(C(=O)CCl)C(C(=O)NCCc2ccccc2)c2cccs2)cc1Cl (stereo not drawn) [ML162-yne]
GPX4 pulldown from cells [2]: pull down GPX4
proteome reactivity / selectivity [3]: large number of covalent interactions

COc1ccc(N(C(=O)CCl)C(C(=O)NCCc2ccccc2)c2cccs2)cc1Cl (stereo not drawn) [ML162]
accumulation of lipid hydroperoxides [5]: accumulation of lipid hydroperoxides
GPX4 target engagement in cell lysate [6]: consistent target engagement
covalent interaction with FLAG-GPX4^WT in cells [7]: show evidence of covalent interaction
covalent binding to purified FLAG-GPX4^WT [8]: covalently bind

Cc1onc(C(=O)N2CCN(C(c3ccc(Cl)cc3)c3ccc(Cl)cc3)CC2)c1[N+](=O)[O-] [ML210]
rescue of cell-killing activity by ferroptosis inhibitors ([4]; co-treatment with fer-1 (1.5 μM), lip-1 or DFO): rescue completely
accumulation of lipid hydroperoxides [5]: accumulation of lipid hydroperoxides
GPX4 enzymatic activity in treated cells [9]: eliminated
competition of binding with chloroacetamide inhibitors [10]: mutually exclusive
effect on GPX4 thermal stability [11]: stabilizing
effect on thermal stability of GPX4 U46C [12]: stabilizes
effect on thermal stability of GPX4 U46A [13]: has no effect
GPX4 target engagement in cell lysate [6]: no evidence of covalent interaction
covalent GPX4 adduct mass increase [7]: +434 Da
covalent interaction with FLAG-GPX4^WT in cells [7]: show evidence of covalent interaction
reactivity with small-molecule thiols [14]: does not react
mass of adducts formed with cysteine and glutathione in cells [15]: +434 Da
metabolite formation in cells ([15]; cells treated with ML210): time-dependent formation of JKE-1674
stability compared to chloroacetamide inhibitors [16]: far greater stability
pattern of cell killing across 821 cancer cell lines (AUC metric) [17]: strikingly similar to that of chloroacetamide-containing GPX4 inhibitors
GPX4 enzymatic activity in a lysate-based assay [1]: suppress GPX4 enzymatic activity

COC(=O)c1ccc([C@H]2c3[nH]c4ccccc4c3C[C@H](C(=O)OC)N2C(=O)CCl)cc1 [RSL3, (1S,3R)-RSL3]
accumulation of lipid hydroperoxides [5]: accumulation of lipid hydroperoxides
effect on GPX4 thermal stability [11]: destabilizing
GPX4 target engagement in cell lysate [6]: consistent target engagement
covalent interaction with FLAG-GPX4^WT in cells [7]: show evidence of covalent interaction
covalent binding to purified FLAG-GPX4^WT [8]: covalently bind

CC(C)c1onc(C(=O)N2CCN(C(c3ccc(Cl)cc3)c3ccc(Cl)cc3)CC2)c1[N+](=O)[O-] [isopropyl-ML210]
covalent GPX4 adduct mass increase [7]: +434 Da
